Source: PubChem (several laboratories)
Only a selection was taken, and hits are over-represented in it overall.
B2AR ag: beta2AR agonists driving receptor internalization, primary screen, cell-based, FAP fluorogen, flow cytometry | Am2.2-beta2AR cells | response, % (concentration not given with the values) | hit rate 0.43% among 340,000;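 active means response above a set limit, near 3 SD of response in nonfluorescent compounds, cut at about 42% in these data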
Target sequence (P07550 whole entry, looked up): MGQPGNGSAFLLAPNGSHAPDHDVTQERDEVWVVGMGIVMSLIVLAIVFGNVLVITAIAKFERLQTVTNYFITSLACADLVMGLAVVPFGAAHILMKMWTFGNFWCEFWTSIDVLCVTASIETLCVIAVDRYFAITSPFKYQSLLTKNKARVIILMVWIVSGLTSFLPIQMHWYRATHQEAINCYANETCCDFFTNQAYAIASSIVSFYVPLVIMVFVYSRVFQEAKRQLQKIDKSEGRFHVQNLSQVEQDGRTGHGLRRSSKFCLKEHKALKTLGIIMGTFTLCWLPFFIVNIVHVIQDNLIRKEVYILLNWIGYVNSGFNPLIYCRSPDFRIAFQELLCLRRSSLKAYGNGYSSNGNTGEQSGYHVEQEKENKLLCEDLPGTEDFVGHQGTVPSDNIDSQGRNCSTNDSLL
XBP1 UPR activ: activators of adaptive XBP1 UPR arm, primary screen, cell-based, CHO-XBP1 luciferase reporter, luminescence, uHTS; hit rate 0.33% among 330,000; IRE1-XBP1 UPR activation; percent of tunicamycin response, DMSO as zero; AID 463104, 2010; activation, % at 20 µM;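 active means versus positive control, 20 µM dose yields 30% or more activation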;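 further: 100% = tunicamycin at 10 µg/mL and 0% = DMSO only wells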
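Signal: luciferase luminescence; Assay system: CHO-XBP1 luciferase reporter cells; Amount: one thousand reporter cells per well; Dosing: 20 µM single concentration, DMSO 1%; Benchmarks: high control tunicamycin 10 µg/mL final, low control DMSO vehicle only; Schedule: 6 h compound exposure at 37 °C, 5% CO2; Evaluation: percent activation relative to tunicamycin reference.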
Dynein cargo inh: inhibitors of GR-EGFP nuclear translocation, primary screen, dynein cargo transport inhibitor project, imaging, high-content, 3617.4 mouse cells | test concentration mostly 20 µM; stimulated with dexamethasone, 1 µM; active compounds read low | z-score, hits read low | hit rate 0.47% among 220,000 | AID 1381, 2008;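 active means plate z-score of nuclear minus cytoplasmic receptor signal below a set negative limit, without overly bright fluorescence or cell loss, cut at about -3.5 in these data, passing the limit was not always enough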;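 further: z-score of nuclear minus cytoplasmic ring GR-EGFP intensity difference per well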
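Medium: Induction medium lacking tetracycline, stripped serum | Probe or stimulus: 1.0 µM final dexamethasone stimulus | Schedule: 48 h induction, then 1 h compound, then 30 min agonist, 37 °C | Signal: Automated 10x imaging of fixed Hoechst-stained cells | Evaluation: Per-cell GR-EGFP intensity, nucleus versus surrounding cytoplasmic ring, well-averaged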
p-CIP stab down: p/CIP-EGFP fusion destabilizers, primary screen, fluorescence, F442A cells; Q05BA5; 16 h; decrease of EGFP signal, % at 10 µM; hit rate 0.01% among 290,000;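 active means EGFP signal decrease of at least 30% at 10 µM or well 3 SD below plate mean, unless failing retest; inactive means the rest, including hits failing retest or dose response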
CHOP UPR activ: activators of apoptotic CHOP UPR arm, primary screen, cell-based, CHO-CHOP luciferase reporter, luminescence, uHTS. UPR activation; percent of tunicamycin response over DMSO baseline. activation, % at 10 µM. hit rate 0.34% among 330,000. AID 449763, 2010;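 active means at 10 µM dose, activation of 40% or more, normalized to positive control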;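 further: 100% = tunicamycin at 10 µg/mL and 0% = DMSO alone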
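System: CHO-CHOP luciferase reporter cell line; amount: 500 cells/well; buffer or medium: F12 medium containing 10% fetal bovine serum; incubation: 6 h compound exposure at 37 °C after overnight seeding; measured by: luciferase luminescence after 10 min with Steady-Glo reagent; evaluation: % reporter activation, DMSO baseline versus tunicamycin full activation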
CHOP inh: inhibitors of CHOP promoter induction, primary screen, cell-based, unfolded protein response, luciferase reporter | CHO-K1 CHOP-promoter luciferase, tunicamycin-induced, 15-18 h | inhibition, % at 10 µM | hit rate 3.8% among 220,000 | AID 2732, 2010;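 active means compounds that reduced the stress-induced luciferase reporter signal by more than about 70% of percent inhibition, limit read from the data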;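 further: 0% = tunicamycin plus vehicle and 100% = wells without tunicamycin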
Active calls of the source: *; / = not tested or not shown; ! = not confirmed by another sample.

SMILES	B2AR ag	XBP1 UPR activ	Dynein cargo inh	p-CIP stab down	CHOP UPR activ	CHOP inh
COC(=O)c1oc2ccccc2c1NC(=O)CN1CCCC1	-0.4	-1.1	-0.44	4.8	-1.3	72.0*
COc1ccc(/C=C2/C(=O)N(c3ccccc3)N=C2C)cc1Br	76.3*	0.1	/	3.3	1.4	/
O=C(CCCSc1nc2ccccc2[nH]1)N1CCN(c2ccc([N+](=O)[O-])cc2)CC1	14.0	-2.1	-0.345	-3.3	2.8	73.1*
COCc1nnc(SCC(=O)NCc2ccccc2)n1-c1ccccc1	0.6	-2.3	1.3	-16.9	-1.1	11.0
Cc1ccc(/C=C/C2=NN(Cc3ccc(Cl)c(Cl)c3)C(=O)CC2)cc1	4.6	-2.4	0.401	-11.6	-5.7	32.9
O=c1cc(N2CCCCC2)c(-c2ccccc2)nn1Cc1ccc(F)cc1	4.5	-7.6	1.05	-11.8	2.1	81.5*
CC(=O)Nc1ccc(C=NN=C2c3ccccc3-c3ccccc32)cc1	92.3*	/	/	/	/	/
COC(=O)C(CCSC)NC(=O)CNS(=O)(=O)c1ccc(Br)cc1 (stereo unspecified)	7.1	0.9	0.237	-0.3	0.5	80.5*
Cc1nnc(Sc2cc(NCCCO)c([N+](=O)[O-])c3nonc23)s1	42.6*	/	1.46	-16.9	/	-50.8
O=C(CSc1nc(CCC2CCCC2)nc2ccccc12)NCc1ccc2c(c1)OCO2	-10.4	3.1	-0.0843	4.6	0.0	95.0*
Cc1ccc2c(c1)c1ccc3c(c1n2C)C(=O)C=CC3=O	93.2*	-9.9	-6.87*	-23.2	-9.1	106.0*
COc1ccc(/C=N/n2cc(-c3ccccc3)nc2N)cc1	-2.8	-0.3	-0.0837	-1.5	1.9	-28.8
Cn1c(=O)c2c(nc(NC3CCCCC3)n2CC(=O)C23CC4CC(CC(C4)C2)C3)n(C)c1=O	2.5	3.3	0.98	-28.1	-0.9	81.2*
O=C(CCl)NC(=O)NC12CC3CC(CC(C3)C1)C2	21.0	/	-3.35	-0.4	/	102.9*
CCCCC1=CC2=C(c3ccco3)C(=O)C(C)(OC(=O)c3ccc(OC)cc3)C(=O)C2=CN1CCCCO (stereo unspecified)	0.9	1.0	0.105	-0.2	-1.6	12.4
C=CCONC(=O)c1cc(OCC(F)(F)F)ccc1OCC(F)(F)F	0.4	0.8	-1.02	-3.1	-2.1	71.2*
CCOC(=O)C(=O)NCc1ccc(/C=C2/N=C(C)C(C(=O)OCC)=C2O)o1	-2.5	-2.2	-0.557	-14.5	-1.0	5.9
CCOC(=O)c1c(-c2ccccc2)csc1NC(=S)NC	0.3	3.3	0.252	2.2	-1.7	92.6*
Cc1cc(C)nc(NC(=O)Nc2ccc3c(c2)OCO3)c1	9.0	-1.1	1.14	4.5	-0.9	71.2*
CC[C@@H]1[C@H]2CCCC(=O)N3CC[C@@H](C[C@@H]1OC(=O)Nc1ccccc1)[C@@H]23	0.8	2.3	/	-6.1	-0.6	/
COc1cccc(CNS(=O)(=O)c2c(C)[nH]c(C)c2C(=O)N2CCCCC2)c1	-20.9	-3.3	/	8.6	-2.4	/
COc1ccccc1C1=NOC(COc2ccc3c(C)cc(=O)oc3c2)C1 (stereo unspecified)	44.2*	15.9	0.708	-21.0	1.1	-39.5
Cc1ccc2nc(/C=C/c3cccc(F)c3)ccc2c1	4.6	0.0	-0.434	-1.9	1.1	95.5*
Cc1ccc2nc(N3CCN(Cc4nnnn4Cc4ccccc4)CC3)c(C#N)cc2c1	-6.5	-3.3	-0.381	11.7	0.3	91.6*
CCN1CCN(CCNC(=O)c2ccc3c(c2)N(Cc2ccc(F)cc2)C(=O)/C(=C/c2ccccc2)S3)CC1	-589.0	-0.5	-4.68	8.1	4.3	106.6*
SMILES	B2AR ag	XBP1 UPR activ	Dynein cargo inh	p-CIP stab down	CHOP UPR activ	CHOP inh
O=c1c(C=Nc2ccc(Cl)cc2)c[nH]n1-c1cccc(Cl)n1	-14.6	-1.3	0.188	5.1	1.6	83.4*
CS/C(=N\S(=O)(=O)c1cccs1)Nc1ccc(Br)cc1F	59.1*!	-2.0	-0.39	-0.7	-0.5	-3.4
CSc1nc2ccc(NC(=O)c3ccccn3)cc2s1	-11.0	-11.7	/	-4.6	-2.7	/
Cc1cccc(N2C(=O)CS/C2=N\NC(=O)c2ccc(Br)cc2)c1C	-6.3	-1.9	-0.903	-3.7	0.4	11.7
COc1ccc(Oc2nc3c(c(=O)n(C)c(=O)n3C)n2Cc2ccccc2)cc1	-4.1	-4.5	-0.333	4.0	3.8	48.3
CCCSc1nsc(NC(=O)C(c2ccccc2)c2ccccc2)n1	34.6	0.2	-0.144	-9.8	-0.9	92.7*
CC(=O)C1=C(O)C(=O)N(CCCCCC(=O)O)C1c1ccc(N(C)C)cc1 (stereo unspecified)	-1.5	-2.2	-0.585	-2.3	-1.1	1.8
COC(=O)Oc1c(Br)c(=O)oc2ccccc12	-0.3	-0.4	1.79	/	0.4	85.3*
O=C(Nc1sc2c(c1C(=O)c1ccc(Cl)cc1)CCCC2)c1cccnc1	-6.3	-3.9	0.179	11.1	1.7	78.8*
CCC(C)(C(=O)NC1CCCC1)N(C)C(=O)c1ccccn1 (stereo unspecified)	0.9	-1.6	-0.558	0.6	0.1	16.5
COc1ccc2cc(S(=O)(=O)NCc3cccnc3)ccc2c1	0.9	-2.7	/	-8.9	0.2	/
C=CCn1c(=O)c2ccccc2n2c(SC(C)C(N)=O)nnc12 (stereo unspecified)	-0.2	-2.7	/	-3.2	-0.5	/
Cc1cccc(N2CCN(C(=O)CCCOc3ccccc3)CC2)c1C	3.8	2.3	0.439	3.7	3.1	83.9*
COC(=O)CSc1nc(C)c(C(C)=O)cc1C#N	-4.7	3.7	-1.37	0.5	3.6	13.9
CC(C)(C)c1ccc(/C=C/C(=O)NC2=NCCS2)cc1	0.0	-7.8	0.504	-3.2	3.8	81.8*
